Series [1] addresses Phosphatidylinositol 4,5-bisphosphate 3-kinase catalytic subunit alpha isoform (Homo sapiens, UniProt P42336). Nature of the series: Inhibition of human recombinant PI3Kalpha assessed as PIP3 production by AlphaScreen assay. (In general: Bead proximity is the source of the signal in Alpha formats.)
Series [2] can be described thus: Lipophilicity, log D of the compound at pH 7.4 by HPLC method. The format is physicochemical. The settings on record: buffer. An outline of the steps: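 LogD measured experimentally at pH 7.4 by an HPLC method.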
Series [3] deals with Hepatocyte. The series is described as follows: Intrinsic clearance in human hepatocytes at 2 uM by LCMS analysis. The format is ADME, cell-based. In outline: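 Test compound incubated with human hepatocytes. Intrinsic clearance and half-life derived from compound disappearance.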
Series [4] concerns the target Phosphatidylinositol 4,5-bisphosphate 3-kinase catalytic subunit beta isoform (Homo sapiens, UniProt P42338). Nature of the series: Inhibition of human recombinant PI3Kbeta assessed as PIP3 production by AlphaScreen assay.
A short description of series [5]: Apparent permeability across apical to basolateral side of human Caco2 cells at 10 uM at pH 6.5 by LC-tandem MS analysis. The series is classed as ADME, cell-based. As to conditions: Caco-2, pH 6.5. An outline of the steps:
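Caco-2 monolayers, apical-to-basolateral transport at pH 6.5. Result given as apparent permeability (Papp).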
(Passage across Caco-2 layers is used to estimate intestinal permeability.)

Series [6] can be described thus: Antiplatelet activity against human platelet assessed as inhibition of collagen-induced platelet rich plasma aggregation by light transmission aggregometry. The format is functional, cell-free. In outline: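 Human platelet rich plasma stimulated with collagen. Aggregation read by light transmission aggregometry in an in-house 96-well plate format.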

This is an account of results in ChEMBL document CHEMBL3352617, “Discovery of 9-(1-phenoxyethyl)-2-morpholino-4-oxo-pyrido[1,2-a]pyrimidine-7-carboxamides as oral PI3Kβ inhibitors, useful as antiplatelet agents” (Bioorg Med Chem Lett, 2014).

Phosphatidylinositol 4,5-bisphosphate 3-kinase catalytic subunit alpha isoform, sequence (P42336 whole entry, canonical isoform): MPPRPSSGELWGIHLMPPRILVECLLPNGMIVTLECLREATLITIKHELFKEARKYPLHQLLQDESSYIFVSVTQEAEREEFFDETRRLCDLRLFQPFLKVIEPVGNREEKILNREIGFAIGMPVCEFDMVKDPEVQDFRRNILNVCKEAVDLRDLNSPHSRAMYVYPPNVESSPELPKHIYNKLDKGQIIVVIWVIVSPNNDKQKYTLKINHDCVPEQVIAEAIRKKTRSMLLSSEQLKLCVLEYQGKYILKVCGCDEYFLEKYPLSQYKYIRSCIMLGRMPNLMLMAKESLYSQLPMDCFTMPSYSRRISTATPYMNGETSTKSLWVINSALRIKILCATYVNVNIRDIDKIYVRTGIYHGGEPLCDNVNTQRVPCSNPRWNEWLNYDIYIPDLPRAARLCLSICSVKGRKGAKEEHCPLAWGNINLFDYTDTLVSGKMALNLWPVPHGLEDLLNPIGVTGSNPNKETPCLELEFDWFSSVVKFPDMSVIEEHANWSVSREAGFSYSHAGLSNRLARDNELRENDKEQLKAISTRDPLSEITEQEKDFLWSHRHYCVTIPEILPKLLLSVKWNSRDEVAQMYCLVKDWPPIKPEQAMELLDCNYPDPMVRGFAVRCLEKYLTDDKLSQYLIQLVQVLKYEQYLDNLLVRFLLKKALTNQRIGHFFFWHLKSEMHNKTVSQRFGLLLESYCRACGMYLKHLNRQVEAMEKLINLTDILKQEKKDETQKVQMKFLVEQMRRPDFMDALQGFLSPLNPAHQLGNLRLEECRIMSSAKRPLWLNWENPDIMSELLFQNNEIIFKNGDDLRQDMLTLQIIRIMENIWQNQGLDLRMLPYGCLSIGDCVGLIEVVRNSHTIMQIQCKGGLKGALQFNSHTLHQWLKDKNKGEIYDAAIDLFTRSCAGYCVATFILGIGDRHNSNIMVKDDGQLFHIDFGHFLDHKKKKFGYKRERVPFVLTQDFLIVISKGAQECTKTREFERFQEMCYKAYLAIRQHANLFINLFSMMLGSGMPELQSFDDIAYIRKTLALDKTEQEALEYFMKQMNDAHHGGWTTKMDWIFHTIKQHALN
Phosphatidylinositol 4,5-bisphosphate 3-kinase catalytic subunit beta isoform, sequence (P42338 whole entry, canonical isoform): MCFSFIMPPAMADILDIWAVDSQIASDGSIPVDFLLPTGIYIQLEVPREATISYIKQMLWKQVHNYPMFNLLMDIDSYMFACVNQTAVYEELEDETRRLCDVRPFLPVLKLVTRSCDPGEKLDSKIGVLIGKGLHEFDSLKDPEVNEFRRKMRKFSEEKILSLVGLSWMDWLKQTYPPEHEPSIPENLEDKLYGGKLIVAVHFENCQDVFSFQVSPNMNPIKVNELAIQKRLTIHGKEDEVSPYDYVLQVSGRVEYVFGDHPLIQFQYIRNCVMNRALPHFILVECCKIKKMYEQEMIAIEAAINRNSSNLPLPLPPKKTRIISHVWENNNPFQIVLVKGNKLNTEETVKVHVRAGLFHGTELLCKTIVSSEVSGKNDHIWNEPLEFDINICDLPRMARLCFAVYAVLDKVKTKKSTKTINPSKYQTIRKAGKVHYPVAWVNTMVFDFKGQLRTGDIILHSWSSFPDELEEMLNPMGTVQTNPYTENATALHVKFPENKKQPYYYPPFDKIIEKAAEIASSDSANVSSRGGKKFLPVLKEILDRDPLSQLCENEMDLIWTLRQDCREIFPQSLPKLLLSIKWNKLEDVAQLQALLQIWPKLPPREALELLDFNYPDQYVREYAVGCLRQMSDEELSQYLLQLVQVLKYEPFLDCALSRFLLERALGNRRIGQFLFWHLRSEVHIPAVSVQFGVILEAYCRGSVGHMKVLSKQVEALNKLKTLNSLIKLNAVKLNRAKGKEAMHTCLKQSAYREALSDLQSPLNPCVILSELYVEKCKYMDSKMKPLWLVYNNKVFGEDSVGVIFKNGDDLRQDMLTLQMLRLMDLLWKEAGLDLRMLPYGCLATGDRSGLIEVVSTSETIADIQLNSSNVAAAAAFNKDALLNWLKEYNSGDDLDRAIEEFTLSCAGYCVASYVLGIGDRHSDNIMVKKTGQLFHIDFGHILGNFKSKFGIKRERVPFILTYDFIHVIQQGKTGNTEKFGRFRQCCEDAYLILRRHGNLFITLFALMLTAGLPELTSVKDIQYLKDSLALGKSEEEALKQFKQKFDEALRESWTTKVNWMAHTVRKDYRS

Consider `Cc1cc([C@@H](C)Nc2ccccc2C(=O)NO)c2nc(N3CCOCC3)cc(=O)n2c1`, for which the IC50 – broadly, the midpoint of a concentration-inhibition curve – stood at 2880 nM in series [1] and 84 nM in series [4]. Moreover, in series [2], the logD (usually lipophilicity at a set pH, counting ionised and neutral species) worked out at 1.5. The “Intrinsic clearance (CLint)” value in series [3] came out at 30.2 µL/min. Also, the Papp A→B (in general, the apparent permeability from the apical to the basolateral side of a cell layer) at 10 µM in series [5] is 52 ×10⁻⁶ cm/s.

With `Cc1cc([C@@H](C)Nc2ccccc2C(=O)NS(C)(=O)=O)c2nc(N3CCOCC3)cc(=O)n2c1`, the IC50 in series [1] came to 160 nM; in series [4], 12 nM. In series [2], the logD was 0.9. Further, the “Intrinsic clearance (CLint)” value in series [3] stood at 15 µL/min. Also, in series [5], the Papp A→B at 10 µM was determined as 0.11 ×10⁻⁶ cm/s.

Take `Cc1cc(C(C)Nc2ccccc2)c2nc(N3CCOCC3)cc(=O)n2c1` (racemic): in series [1], the IC50 was determined as 5800 nM. Further, the “Intrinsic clearance (CLint)” value in series [3] was found to be 20 µL/min. Moreover, in series [5], the Papp A→B at 10 µM was 66 ×10⁻⁶ cm/s.

Regarding `Cc1cc(C(C)Nc2cccc(C(=O)O)c2)c2nc(N3CCOCC3)cc(=O)n2c1` (racemic), the logD in series [2] stood at 0.3. In series [3], the “Intrinsic clearance (CLint)” value is < 4 µL/min. Further, the Papp A→B at 10 µM in series [5] amounted to 0.9 ×10⁻⁶ cm/s.

In the case of `Cc1cc(C(C)Nc2cc(Cl)ccc2C(=O)O)c2nc(N3CCOCC3)cc(=O)n2c1` (racemic), in series [2], the logD stood at 1.2. Besides, the “Intrinsic clearance (CLint)” value in series [3] is 11.9 µL/min. In addition, the Papp A→B at 10 µM in series [5] came out at 15 ×10⁻⁶ cm/s.

In turn, `Cc1cc(C(C)Nc2ccccc2S(=O)(=O)O)c2nc(N3CCOCC3)cc(=O)n2c1` (racemic) came in with a logD in series [2] of 0.3. Also, the “Intrinsic clearance (CLint)” value in series [3] is < 4 µL/min. In series [5], the Papp A→B at 10 µM is < 0.05 ×10⁻⁶ cm/s.

`Cc1cc(C(C)Nc2ccccc2-c2nnn[nH]2)c2nc(N3CCOCC3)cc(=O)n2c1` (racemic): the logD in series [2] worked out at 0.8. Also, in series [3], the “Intrinsic clearance (CLint)” value worked out at 18.1 µL/min. In addition, in series [5], the Papp A→B at 10 µM worked out at 0.08 ×10⁻⁶ cm/s.

In the case of `CC(Nc1ccccc1)c1cc(C(=O)O)cn2c(=O)cc(N3CCOCC3)nc12` (racemic), the logD in series [2] is 0.6. Also, the “Intrinsic clearance (CLint)” value in series [3] was < 4 µL/min. The Papp A→B at 10 µM in series [5] came to 0.04 ×10⁻⁶ cm/s.

In series [2], `CC(Nc1ccccc1)c1cc(C(=O)N(C)C)cn2c(=O)cc(N3CCOCC3)nc12` (racemic) had a logD of 2.7. In addition, in series [3], the “Intrinsic clearance (CLint)” value is 4.3 µL/min. In addition, in series [5], the Papp A→B at 10 µM came out at 35.4 ×10⁻⁶ cm/s.

In the case of `CC(Nc1ccccc1)c1cc(C(=O)N(C)CCO)cn2c(=O)cc(N3CCOCC3)nc12` (racemic), the logD in series [2] came out at 2. Moreover, in series [3], the “Intrinsic clearance (CLint)” value is < 4 µL/min. In addition, in series [5], the Papp A→B at 10 µM turned out to be 4.3 ×10⁻⁶ cm/s.

On to `CC(Nc1ccccc1)c1cc(C(=O)N2CCOCC2)cn2c(=O)cc(N3CCOCC3)nc12` (racemic), for which the logD in series [2] is 2.7. The “Intrinsic clearance (CLint)” value in series [3] is < 4 µL/min. Also, the Papp A→B at 10 µM in series [5] worked out at 26.9 ×10⁻⁶ cm/s.

The compound `CC(Nc1ccccc1)c1cc(C(=O)N(C)CC(=O)O)cn2c(=O)cc(N3CCOCC3)nc12` (racemic) returned a logD in series [2] of 0.6. Also, the “Intrinsic clearance (CLint)” value in series [3] was < 4 µL/min. Besides, the Papp A→B at 10 µM in series [5] came to 1 ×10⁻⁶ cm/s.

In series [2], `CC(Nc1ccccc1)c1cc(C(=O)NCCN(C)C)cn2c(=O)cc(N3CCOCC3)nc12` (racemic) came in with a logD of 1.7. Further, the “Intrinsic clearance (CLint)” value in series [3] is < 4 µL/min.

The compound `CC(Nc1ccccc1)c1cc(C(=O)NCCN2CCNCC2)cn2c(=O)cc(N3CCOCC3)nc12` (racemic) yielded a logD in series [2] of 1.5. Further, the “Intrinsic clearance (CLint)” value in series [3] was < 4 µL/min.

Consider `CC(Oc1ccccc1)c1cc(C(=O)N(C)CCO)cn2c(=O)cc(N3CCOCC3)nc12` (racemic), for which the IC50 in series [6] amounted to 400 nM. The compound further displayed a pH-dependent lipophilicity (logD) in series [2] of 2.3.

As for `Cc1ccccc1OC(C)c1cc(C(=O)N(C)CCO)cn2c(=O)cc(N3CCOCC3)nc12` (racemic), in series [6], the IC50 was 700 nM. In series [2], the logD was determined as 3.

Consider `Cc1cccc(OC(C)c2cc(C(=O)N(C)CCO)cn3c(=O)cc(N4CCOCC4)nc23)c1` (racemic), for which the IC50 in series [6] is 5000 nM. This compound came in with a logD in series [2] of 2.8.

With `CC(Oc1ccccc1F)c1cc(C(=O)N(C)CCO)cn2c(=O)cc(N3CCOCC3)nc12` (racemic), in series [6], the IC50 was 2100 nM. Besides, in series [2], the logD was determined as 2.3.

Consider `CC(Oc1cccc(C#N)c1)c1cc(C(=O)N(C)CCO)cn2c(=O)cc(N3CCOCC3)nc12` (racemic), for which the IC50 in series [6] was determined as 1500 nM. The logD in series [2] was determined as 2.

`COc1ccccc1OC(C)c1cc(C(=O)N(C)CCO)cn2c(=O)cc(N3CCOCC3)nc12` (racemic): in series [6], the 50% inhibitory concentration (IC50) is 9600 nM. The compound further showed a logD in series [2] of 1.9.

In the case of `COc1cccc(OC(C)c2cc(C(=O)N(C)CCO)cn3c(=O)cc(N4CCOCC4)nc23)c1` (racemic), the IC50 in series [6] was 1900 nM. In addition, the logD in series [2] is 2.3.

With `Cc1cc(OC(C)c2cc(C(=O)N(C)CCO)cn3c(=O)cc(N4CCOCC4)nc23)ccc1F` (racemic), the IC50 in series [6] is 2500 nM. In addition, the logD in series [2] worked out at 2.9.

With `Cc1c(F)cccc1OC(C)c1cc(C(=O)N(C)CCO)cn2c(=O)cc(N3CCOCC3)nc12` (racemic), the IC50 in series [6] was found to be 700 nM. Besides, the logD in series [2] amounted to 3.3.
